PubChem BioAssay AID463111 (Johns Hopkins Ion Channel Center, 2010)
Screen size: about 310,000 compounds; about 2,800 (0.9%) were called active. This is one part of a sample in which actives are shown more often than they occur.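 The calls were made as follows: active = B-score of the integrated calcium signal more than 4 SD below the library mean, with starting fluorescence not abnormally high; inactive = the rest.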

assay: enhancers of RGS4 function in calcium signaling – cell-based, HEK293 M3R inducible RGS4, calcium flux, primary screen (AID 463111); settings: HEK293 M3R/inducible RGS4, carbachol calcium flux Fluo4, at 10 µM; stronger effect = lower value;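 as to B-score: negative B-score means reduced calcium response which marks RGS4 activation or potentiation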
Procedure, shortened: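 Detection: kinetic calcium fluorescence imaging with Fluo4-AM dye, 2 µM / Material: HEK293 cells with stable M3R and inducible RGS4 / Schedule: recording 10 s baseline at 1 Hz, 100 s post-agonist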

SMILES	B-score
COc1cccc(-c2cc3nc4c(c(N5CCC6(CC5)OCCO6)n3n2)CCCC4)c1	-7.88 (active)
O=C(NCc1ccccc1)[C@H]1C[C@@H]1[C@H](NP(=O)(c1ccccc1)c1ccccc1)c1ccccc1	inactive
COc1ccc(-c2csc3ncnc(Oc4ccc5c(C)cc(=O)oc5c4)c23)cc1	inactive
CCOc1ccc(NC(=O)CN(C)CC(=O)NC(C)c2ccccc2)cc1OCC (stereo not given)	inactive
CCN(CC)CCN(C(=O)c1ccc(S(=O)(=O)N2CCOCC2)cc1)c1nc2cc3c(cc2s1)OCCO3	inactive
COn1c(-c2ccc(Cl)cc2Cl)nc2ncccc21	inactive
O=C(c1cccs1)C1C(c2ccc(Br)cc2)NC(=S)NC1(O)C(F)(F)F (stereo not given)	-11.1 (active)
CC(C)=CCCC(C)CN1CCC(n2nccc2NC(=O)c2ccccc2)CC1 (stereo not given)	inactive
O=C(NCCCCc1ccccc1)C1CC(c2ccc([N+](=O)[O-])cc2)=NO1 (stereo not given)	inactive
COc1ccc(CN(C)C(=O)c2cc(-c3ccc(C)cc3C)nc3ccccc23)c(OC)c1OC	-11.6 (active)
Cc1cccc(C(=O)Nc2ccc(C(=O)N/N=C/c3cccc(C)n3)cc2)c1	inactive
Cc1cc(C(=O)NC2CCCc3c2cnn3-c2cccc(C)c2C)c(C)o1 (stereo not given)	inactive
CCOC(=O)c1c(NC(=S)Nc2ccccc2)sc2c1CCN(C)C2	inactive
COc1cccc(/C=N/Nc2ncc(C(F)(F)F)cc2Cl)c1O	inactive
COc1ccc(C(=O)Nc2nc(-c3ccc(S(=O)(=O)N4CCOCC4)cc3)cs2)cc1	-7.75 (active)
O=C(CN1CCCCCC1)N1c2ccccc2Sc2ccc(C(F)(F)F)cc21	-7.9 (active)
N#Cc1ccc(/C=C2\CCn3c2nc2cc(C(=O)O)ccc2c3=O)cc1	inactive
CCc1ccc(OCC(=O)N(Cc2ccccc2)C2CCS(=O)(=O)C2)cc1 (stereo not given)	inactive
COc1cccc2sc(N(CCCN(C)C)C(=O)CCS(=O)(=O)c3ccccc3)nc12	inactive
O=C(NCC1CCCO1)c1cc(-c2ccccc2)nc2ccccc12 (stereo not given)	inactive
CCCCn1c(N)c(N(CC)C(=O)c2ccccc2C(F)(F)F)c(=O)[nH]c1=O	inactive
O=C(NCc1ccc(F)cc1)C1CCN(C(=O)Nc2ccc(F)cc2)CC1	inactive

SMILES	B-score
CCOc1ccccc1NC(=O)Cn1ncc2ccc([N+](=O)[O-])cc21	inactive
CC(=O)N/C(=C\c1ccc(F)cc1)C(=O)NC(Cc1ccccc1)C(=O)O (stereo not given)	inactive
O=C(/C=C/c1ccc(F)cc1)Nc1cccc(S(=O)(=O)Nc2cccc(C(F)(F)F)c2)c1	inactive
CC1=C(C(=O)OC2CCCCC2)C(c2cccnc2)n2ncnc2N1 (stereo not given)	inactive
CC1(C)CC(=O)C=C(N2CCOCC2)C1	inactive
C=CS(=O)c1sc(Cl)c(N2CCOCC2)c1[N+](=O)[O-] (stereo not given)	inactive
O=C1c2ccccc2C(=O)c2c1cccc2N1CCN(C/C=C/c2ccccc2)CC1	inactive
CCC1CCCCN1CCCNC(=O)C1CCC(Cn2c(=O)[nH]c3ccccc3c2=O)CC1 (stereo not given)	inactive
CCOC(=O)CNC(=O)N1c2ccccc2Sc2ccccc21	inactive
C=CCNC(=O)c1ccccc1SCc1c(C)noc1C	inactive
CCOC(=O)c1c(NC(=O)C(C)Sc2c[nH]c3ccccc23)sc2c1CCC2 (stereo not given)	-7.36 (active)
CN(C)C(=O)c1nc2ccc(Cl)cn2c1CNCc1cccc(OC(F)(F)F)c1	inactive
O=C(CSc1ncccn1)N1CCCC1	inactive
COc1ccccc1CCCNC(=O)C1CCC(=O)N(CCN2CCOCC2)C1 (stereo not given)	inactive
CC(C)c1ccc(OCC(O)Cn2cnc3ccccc32)cc1 (stereo not given)	inactive
O=C(NCc1ccncc1)C1CCN(C(=O)c2cccc(Cl)c2)CC1	inactive
CCOC(=O)c1c(NC(=O)NC(C)(C)C)sc2c1CCN(C)C2	-8.36 (active)
O=C(Oc1ccc([N+](=O)[O-])cc1)c1ccc(Cl)c(S(=O)(=O)N2CCCCC2)c1	inactive
Cc1cccc(C(C)C)c1NC(=O)COC(=O)C1CC(=O)N(Cc2ccccc2)C1 (stereo not given)	inactive
COc1ccc(CN2CCCC(C(=O)c3ccc(Cl)cc3)C2)cc1Cn1cncn1 (stereo not given)	-10.3 (active)
CCc1ccc(C(=O)NC(=S)Nc2ccccc2N2CCOCC2)cc1	inactive
CCOc1ccc(NC(=O)C(C)N2C(=O)c3ccccc3C2=O)cc1 (stereo not given)	inactive

SMILES	B-score
NS(=O)(=O)c1ccc(CCNS(=O)(=O)c2cccc3cccnc23)cc1	inactive
COc1ccccc1N1CCN(c2ncnc3sc(C)c(-c4ccccc4)c23)CC1	inactive
Cc1ccc(NC(=O)c2oc3ccccc3c2C)c([N+](=O)[O-])c1	inactive
COc1ccc(N2CCN(C(=O)C3CCN(C(=O)c4ccccc4Cl)CC3)CC2)cc1	inactive
Cc1nc(N2CCN(c3ccccn3)CC2)c2c(C)c(C(=O)Nc3ccc(F)cc3)sc2n1	-9.74 (active)
O=C(NCCCN1CCOCC1)c1ccc2c(c1)N(Cc1cccc(F)c1)C(=O)c1ccccc1S2	inactive
Cc1cnc(C(=O)OCc2c(C)cc(C(C)(C)C)cc2C)cn1	inactive
CCCN1CCN(C(=O)CCCNC(=O)c2ccc(Cl)cc2)CC1	inactive
O=C(Nc1ccccc1C(=O)Nc1ccncc1)c1ccc([N+](=O)[O-])cc1	inactive
COc1ccc(N2CCN(S(=O)(=O)c3ccc4c(c3)N(C(C)=O)CCO4)CC2)cc1	inactive
CCCCCCCCCCOC(=O)Cn1c(COc2ccc(C)cc2)[n+](C)c2ccccc21	-8.44 (active)
COc1cccc2sc(N(CCCN(C)C)C(=O)C(c3ccccc3)c3ccccc3)nc12	inactive
CCOC(=O)c1cccc(NC(=O)c2ccc(F)cc2F)c1	inactive
Cc1cc(NC(=O)CCN2CCN(Cc3ccccc3)CC2)ccc1Br	inactive
CC1CCN(c2ccc(S(=O)(=O)Nc3cc(C(=O)O)cc(C(=O)O)c3)cc2[N+](=O)[O-])CC1	inactive
Cc1cccc(C)c1NC(=O)CNC(=O)c1c(C)nn(-c2ccccc2)c1C	inactive
FC(F)(F)C1CCCN(c2nsc3ccccc23)C1 (stereo not given)	inactive
CCn1ccnc1CN1CCCC(C(=O)c2ccc3c4c(cccc24)CC3)C1 (stereo not given)	inactive
Cn1nccc1C(=O)NC1CCCc2c1cnn2-c1ccccc1F (stereo not given)	inactive
CCCN(CCc1ccccc1)C1CCc2c(O)cccc2C1 (stereo not given)	-10.2 (active)
OC1CCCN(c2ncnc3c2nnn3Cc2c(F)cccc2Cl)C1 (stereo not given)	inactive
